Sampled rows, rich in hits. Any-hit rate of the full collection: about 6.7%.
Beta apoptosis: blocks beta cell apoptosis | protection from apoptosis, % (no concentration beside the values) | INS-1E cytokine-induced death, ATP luminescence, 48 h; percent of positive-control rescue, neutral wells zero | actives 0.8% (n = 300,000) | AID 435005;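 active = Every replicate reaches about 75%, or at least half do and their mean reaches it too, limit read from the data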;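 also: 0% = cytokine-treated negative control wells and 100% = positive control rescue; higher means more ATP so stronger rescue from cytokine killing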
CHOP inh: CHOP inhibition in unfolded protein response; inhibition, % at 10 µM; CHO-K1 CHOP-promoter luciferase, tunicamycin-induced, 15-18 h; actives 3.8% (n = 220,000);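 active = compounds that reduced the stress-induced luciferase reporter signal by more than about 70% of percent inhibition, limit read from the data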;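 also: 0% = tunicamycin plus vehicle and 100% = wells without tunicamycin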
PREPL inhibitor: inhibits the human prolyl oligopeptidase-like enzyme; Q4J6C6; recombinant PREPL, fluorescence polarization activity-based probe; inhibition, % at 5.96 µM; actives 0.68% (n = 320,000); AID 2751;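 also: 0% = enzyme with DMSO and 100% = wells lacking enzyme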
Target sequence (Q4J6C6 whole entry, looked up): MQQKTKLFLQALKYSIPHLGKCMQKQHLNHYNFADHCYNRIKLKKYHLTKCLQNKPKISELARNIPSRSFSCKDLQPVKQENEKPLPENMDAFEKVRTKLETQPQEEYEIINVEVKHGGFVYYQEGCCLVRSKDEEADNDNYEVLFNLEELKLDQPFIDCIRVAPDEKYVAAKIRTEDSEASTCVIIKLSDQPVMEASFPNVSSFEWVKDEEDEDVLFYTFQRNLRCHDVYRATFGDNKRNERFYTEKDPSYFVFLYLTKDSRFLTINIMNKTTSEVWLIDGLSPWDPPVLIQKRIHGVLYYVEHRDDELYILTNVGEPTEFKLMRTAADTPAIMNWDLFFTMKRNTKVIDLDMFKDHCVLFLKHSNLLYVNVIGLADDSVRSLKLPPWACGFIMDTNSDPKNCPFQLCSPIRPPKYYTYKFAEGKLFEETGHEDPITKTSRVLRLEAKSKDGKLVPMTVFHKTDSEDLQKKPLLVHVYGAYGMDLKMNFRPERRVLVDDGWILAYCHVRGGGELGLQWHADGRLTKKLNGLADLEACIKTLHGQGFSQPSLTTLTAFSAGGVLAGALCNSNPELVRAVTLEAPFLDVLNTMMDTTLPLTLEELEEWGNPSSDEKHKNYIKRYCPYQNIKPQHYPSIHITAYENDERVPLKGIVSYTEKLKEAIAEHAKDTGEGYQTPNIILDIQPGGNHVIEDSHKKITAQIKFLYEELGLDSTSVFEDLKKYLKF
CSC inhib: blocks cancer stem cells; cancer stem cell-like cells viability, luminescence; inhibition, % at 7.5 µM; actives 1.1% (n = 300,000); AID 2717; in the data active = inhibition above about 75%; tested in HMLE shEcad cells
GRIN3A LBD mod: NR3A (human) ligand-binding domain modulation; NR3A LBD differential scanning fluorimetry, Tm shift; 0% = protein alone, 100% = glycine-bound protein; Tm shift relative to glycine control, % at 25 µM; actives 2.5% (n = 340,000); AID 1259313;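 active = melting temperature shift of at least 10% of the positive control shift, at one fixed dose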
T cruzi repl: T. cruzi replication inhibition; T. cruzi beta-gal in NIH3T3, luminescence, 90 h; inhibition, % (no concentration beside the values); actives 1.4% (n = 300,000); AID 1885;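 active = mean inhibition across valid replicates above about 55%, limit read from the data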;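 also: signal also drops with host cell toxicity which is not excluded here; 0% = plate median of DMSO wells and 100% = zero luminescence signal; higher percent means less beta-gal luminescence so fewer parasites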
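compound dosing = single 50 nL compound addition per well in DMSO | material = NIH/3T3 host cells with β-galactosidase reporter T. cruzi | input = 5,000 host fibroblasts per well | timing = ≥90 h infection period, 3 h prior cell attachment | read-out basis = percent inhibition of parasite-derived β-gal signal | detection = GalScreen β-gal luminescence, detergent lysis, 60 min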
PREPL confirm: human PREPL inhibition, confirmation; shares compounds with PREPL inhibitor; actives 67% (n = 2,000); recombinant PREPL, fluorescence polarization activity probe; inhibition, % at 5.96 µM;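 also: 0% = protein with DMSO and 100% = wells lacking protein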
* = called active by the depositor; · = not tested or not shown. Rule as the data show it, unless noted: active = inhibition above about 43%; inactive = the rest.

SMILES	Beta apoptosis	CHOP inh	PREPL inhibitor	CSC inhib	GRIN3A LBD mod	T cruzi repl	PREPL confirm
CCCc1nn(C)c2c(=O)[nH]c(-c3cc(S(=O)(=O)Nc4ccc(NC(C)=O)cc4)ccc3OCC)nc12	-2	2	7	24	-3	-9	·
CC(C)(C)c1ccc2c(c1)OC(C(=O)N/N=C\c1ccncc1)CO2 (centres undefined)	2	11	21	-4	-3	0	·
Cn1c(N)c(C(=O)CSc2nc(C3CC3)n(-c3ccccc3)n2)c(=O)n(C)c1=O	3	·	17	·	0	·	·
O=C1/C(=C/c2cccc(Cl)c2)SC(=S)N1CCC(=O)N1CCCCC1CCO (centres undefined)	·	·	45*	5	0	-24	44*
COc1ccc2nc(C)cc(N/N=C/c3cccc(OC)c3O)c2c1	29	·	64*	1	-1	18	59*
O=C(c1cnn2c(C(F)F)cc(-c3ccccc3)nc12)N1CCOCC1	-4	22	61*	-7	4	-4	4
COc1ccc(CC(=O)Nc2cc(S(=O)(=O)Nc3ccc(OC)cc3)ccc2OC)cc1	6	·	-14	13	-6	·	·
COc1cc(/C=N/N=C(N)N)ccc1OCc1ccccc1Cl	20	57	49*	63	3	55*	48*
COc1ccc(/C=N/Nc2cc(C)nc3ccc(Br)cc23)cc1	100*	·	56*	107*	-5	59*	52*
CCN(CC)Cc1c(C(=O)N/N=C/c2cccc3ccccc23)nnn1-c1nonc1N	-4	·	25	4	-4	6	·
COc1cccc(CNCC(=O)NC(=O)NC2CCCC2)c1	2	·	2	-19	0	·	·
CC(=O)N1CCN(c2ccc(NCc3ccc(-c4ccc(Br)cc4)o3)cc2)CC1	5	·	71*	·	-8	·	66*
Cc1ccc(C)c(N2CCN(C(=S)Nc3ccc4nc(N5CCOCC5)cc(C)c4c3)CC2)c1	-2	-11	54*	25	1	47	39
CC(=O)c1c(C)nn(CC(O)Cn2c3c(c4cc(C)ccc42)CCCC3=O)c1C (centres undefined)	2	25	26	-27	-1	·	·
C=CCn1cc(/C=N/Nc2nc3ccccc3[nH]2)c2ccccc21	109*	59	45*	92*	-4	15	50*
Cc1cccc(N2CCN(C(=O)c3ccc(NC4=NC5CS(=O)(=O)CC5S4)cc3)CC2C)c1 (centres undefined)	-12	·	3	-10	2	-11	·
CN1c2ccsc2/C(=N/Nc2ccc(F)cc2)CS1(=O)=O	-4	-34	57*	-23	-6	64*	34
C#CCOCCOCCOCCNc1nc(N2CCN(C(=O)CCCCCCCCCCNC(=O)[C@H](CCCCN)n3cc(CCCC(=O)O)nn3)CC2)nc(N2CCN(C(=O)CCCCCCCCCCNC(=O)[C@H](CCCN=C(N)N)n3cc(C[C@@H](C)CC)nn3)CC2)n1	11	·	44*	-19	23*	50	35
COc1cc(C2CC(=O)C3=C(C2)Nc2ncnn2C3c2cccs2)cc(OC)c1OC (centres undefined)	-2	-27	14	0	-2	11	·
CC(=O)N1c2c(cc(Br)cc2S(=O)(=O)NCc2ccccc2)CC1C (centres undefined)	-2	·	16	2	-2	4	·
Cc1c(Cl)c([N+](=O)[O-])nn1CCCC(=O)Nc1c(Cl)cccc1Cl	-3	18	26	14	-6	15	·
CC1=NN(c2ccc(C(=O)O)cc2)C(=O)/C1=C\c1ccc(OC(=O)c2cccs2)cc1	-10	1	45*	-9	14*	12	62*
CN1CCc2c(sc3c2C(=O)NC(c2cn(Cc4ccccc4)c4ccccc24)N3)C1 (centres undefined)	-9	79*	55*	71	-6	21	61*
COCCn1c(-c2ccccc2)csc1=Nc1cccnc1	·	44	0	12	-1	1	·
CC(C)n1c(SCC(=O)Nc2nc3ccccc3s2)nc2c1c(=O)n(C)c(=O)n2C	-8	21	36	·	-12	-14	·
CCN1C(=O)[C@H]2[C@@H](c3ccc(-c4ccc(OC)cc4)cc3)N3CCC[C@@]3(C(=O)OC)[C@H]2C1=O	-8	·	47*	-8	0	15	37
COc1ccc(N=C2NN=C(c3ccc4c(c3)OCCO4)CS2)cc1	-9	-1	5	-12	-1	1	·
